In brackets after ≈: the same amount, converted by molar mass.
Experiments:
[1] = Lipophilicity, log D of compound at 7.4 by LC-MS analysis; assay type: physicochemical; details: pH 7.4
Procedure, shortened: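 ChromlogD at pH 7.4: retention time on an LCMS system with an aqueous mobile phase, converted to lipophilicity with a calibration curve.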

[2] = target: T1, Mucosa-associated lymphoid tissue lymphoma translocation protein 1 (Homo sapiens, UniProt Q9UDY8); test: Inhibition of human MALT1 assessed as cleavage of substrate using fluorescent labeled Ac-LRSR-Rh110 peptide as substrate incubated for 30 mins followed by substrate addition and measured after 3 to 4 hrs by FRET assay
T1 sequence (Q9UDY8 whole entry): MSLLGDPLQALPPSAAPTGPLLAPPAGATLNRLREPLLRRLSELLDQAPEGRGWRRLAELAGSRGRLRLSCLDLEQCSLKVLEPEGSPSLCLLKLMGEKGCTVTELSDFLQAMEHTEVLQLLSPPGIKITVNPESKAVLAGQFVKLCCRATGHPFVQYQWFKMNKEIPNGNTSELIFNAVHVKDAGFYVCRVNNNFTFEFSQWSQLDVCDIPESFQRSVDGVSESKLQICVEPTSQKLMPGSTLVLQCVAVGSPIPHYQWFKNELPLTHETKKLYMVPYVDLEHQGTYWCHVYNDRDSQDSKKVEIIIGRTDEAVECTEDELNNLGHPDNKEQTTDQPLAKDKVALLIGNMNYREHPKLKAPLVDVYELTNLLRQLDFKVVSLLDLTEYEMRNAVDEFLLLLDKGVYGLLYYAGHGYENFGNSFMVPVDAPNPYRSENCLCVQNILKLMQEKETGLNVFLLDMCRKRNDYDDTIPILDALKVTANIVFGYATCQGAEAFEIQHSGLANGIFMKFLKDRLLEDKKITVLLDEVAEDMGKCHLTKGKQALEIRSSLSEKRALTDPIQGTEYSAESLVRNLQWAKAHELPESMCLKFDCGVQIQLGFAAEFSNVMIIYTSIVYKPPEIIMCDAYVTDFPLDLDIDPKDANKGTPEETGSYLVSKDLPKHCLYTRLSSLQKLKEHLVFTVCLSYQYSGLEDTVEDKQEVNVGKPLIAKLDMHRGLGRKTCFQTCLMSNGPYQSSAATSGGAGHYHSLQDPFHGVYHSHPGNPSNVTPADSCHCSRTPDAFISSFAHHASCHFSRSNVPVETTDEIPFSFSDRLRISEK
Procedure, shortened: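 Fluorogenic MALT1 cleavage assay with the tetrapeptide LRSR carrying rhodamine 110 and a non-fluorescent quencher; signal read as FRET. Horseradish peroxidase and resazurin redox counter-assays used to exclude artefacts. Values are the mean of at least three independent measurements, with standard deviation.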

[3] = Metabolic stability in human liver microsomes assessed as intrinsic clearance by LC-MS/MS analysis; assay type: ADME, Microsome; details: read-out: CLH
Procedure, shortened: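 Human liver microsomes, compound incubated; intrinsic clearance from disappearance of the parent compound over time.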

[4] = Metabolic stability in rat hepatocyte assessed as intrinsic clearance by LC-MS/MS analysis; assay type: ADME, cell-based; details: hepatocytes
Procedure, shortened: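 Rat hepatocytes, compound incubated; intrinsic clearance (per 10⁶ cells) from disappearance of the parent compound over time.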

[5] = Solubility of compound in PBS at pH 7.4 incubated for 20 to 24 hrs under shaking condition by LC-MS analysis; assay type: physicochemical; details: time 20-24 hrs
Procedure, shortened: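 Dried-DMSO solubility: 10 mM DMSO stock dried down, residue resolubilized in 0.1 M phosphate buffer, pH 7.4.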

Cytochrome P450 2C19 = Cytochrome P450 2C19 (Homo sapiens, UniProt P33261); test: Inhibition of CYP2C19 (unknown origin); assay type: ADME
[6] = target: T1, Mucosa-associated lymphoid tissue lymphoma translocation protein 1; test: Inhibition of human MALT1 in human MCF7 cells assessed as MALT1 mediated cleavage of human A20 in cytosol by fluorescence microscopy; assay type: subcellular
Procedure, shortened: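 Cellular MALT1 activity in MCF7 cells, read as inhibition of MALT1-mediated cleavage of human A20.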

[7] = target: Voltage-gated inwardly rectifying potassium channel KCNH2 (Homo sapiens, UniProt Q12809); test: Inhibition of human ERG; assay type: toxicity
Cytochrome P450 1A2 = target: T2, Cytochrome P450 1A2 (Homo sapiens, UniProt P05177); test: Inhibition of CYP1A2 (unknown origin); assay type: ADME
T2 sequence (P05177 whole entry): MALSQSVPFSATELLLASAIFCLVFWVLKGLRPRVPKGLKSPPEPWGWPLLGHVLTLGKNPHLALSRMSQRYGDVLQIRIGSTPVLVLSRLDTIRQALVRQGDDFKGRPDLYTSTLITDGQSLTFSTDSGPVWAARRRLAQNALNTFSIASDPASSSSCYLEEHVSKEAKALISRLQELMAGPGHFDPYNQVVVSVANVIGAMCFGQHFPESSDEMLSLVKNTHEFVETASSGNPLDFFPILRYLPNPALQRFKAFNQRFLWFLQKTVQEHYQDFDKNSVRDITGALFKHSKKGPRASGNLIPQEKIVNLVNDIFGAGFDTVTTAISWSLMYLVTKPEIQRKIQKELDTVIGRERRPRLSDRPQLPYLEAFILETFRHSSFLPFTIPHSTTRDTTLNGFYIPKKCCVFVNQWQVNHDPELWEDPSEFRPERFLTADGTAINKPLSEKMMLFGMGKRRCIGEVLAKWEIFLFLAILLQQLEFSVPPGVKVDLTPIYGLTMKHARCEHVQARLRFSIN

Cytochrome P450 2C9 = Cytochrome P450 2C9 (Homo sapiens, UniProt P11712); test: Inhibition of CYP2C9 (unknown origin); assay type: ADME
Cytochrome P450 2D6 = Cytochrome P450 2D6 (Homo sapiens, UniProt P10635); test: Inhibition of CYP2D6 (unknown origin); assay type: ADME
Cytochrome P450 3A4 = Cytochrome P450 3A4 (Homo sapiens, UniProt P08684); test: Inhibition of CYP3A4 (unknown origin); assay type: ADME
[8] = Passive permeability of compound across apical to basolateral in human Caco2 cells at 10 uM and measured upto 120 mins by LC-MS/MS analysis; assay type: ADME, cell-based; details: Caco-2
Procedure, shortened: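 Apical-to-basolateral passive permeability across Caco-2 monolayers, run in the presence of inhibitors of the efflux transporters P-gp, BCRP and MRP2.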

[9] = Volume of distribution at steady state in Wistar Han rat at 0.9 mg/kg, po or 0.5 mg/kg, iv; assay type: ADME, organism-based; details: in vivo
[10] = Oral bioavailability in Wistar Han rat at 0.9 mg/kg; assay type: ADME, organism-based; details: in vivo
[11] = Half life in Wistar Han rat at 0.9 mg/kg, po or 0.5 mg/kg, iv; assay type: ADME, organism-based; details: in vivo
[12] = AUC in Wistar Han rat at 0.9 mg/kg, po or 0.5 mg/kg, iv; assay type: ADME, organism-based; set-up: dose 0.9 mg/kg, route po; details: in vivo

Chain of Voltage-gated inwardly rectifying potassium channel KCNH2 (Q12809 whole entry): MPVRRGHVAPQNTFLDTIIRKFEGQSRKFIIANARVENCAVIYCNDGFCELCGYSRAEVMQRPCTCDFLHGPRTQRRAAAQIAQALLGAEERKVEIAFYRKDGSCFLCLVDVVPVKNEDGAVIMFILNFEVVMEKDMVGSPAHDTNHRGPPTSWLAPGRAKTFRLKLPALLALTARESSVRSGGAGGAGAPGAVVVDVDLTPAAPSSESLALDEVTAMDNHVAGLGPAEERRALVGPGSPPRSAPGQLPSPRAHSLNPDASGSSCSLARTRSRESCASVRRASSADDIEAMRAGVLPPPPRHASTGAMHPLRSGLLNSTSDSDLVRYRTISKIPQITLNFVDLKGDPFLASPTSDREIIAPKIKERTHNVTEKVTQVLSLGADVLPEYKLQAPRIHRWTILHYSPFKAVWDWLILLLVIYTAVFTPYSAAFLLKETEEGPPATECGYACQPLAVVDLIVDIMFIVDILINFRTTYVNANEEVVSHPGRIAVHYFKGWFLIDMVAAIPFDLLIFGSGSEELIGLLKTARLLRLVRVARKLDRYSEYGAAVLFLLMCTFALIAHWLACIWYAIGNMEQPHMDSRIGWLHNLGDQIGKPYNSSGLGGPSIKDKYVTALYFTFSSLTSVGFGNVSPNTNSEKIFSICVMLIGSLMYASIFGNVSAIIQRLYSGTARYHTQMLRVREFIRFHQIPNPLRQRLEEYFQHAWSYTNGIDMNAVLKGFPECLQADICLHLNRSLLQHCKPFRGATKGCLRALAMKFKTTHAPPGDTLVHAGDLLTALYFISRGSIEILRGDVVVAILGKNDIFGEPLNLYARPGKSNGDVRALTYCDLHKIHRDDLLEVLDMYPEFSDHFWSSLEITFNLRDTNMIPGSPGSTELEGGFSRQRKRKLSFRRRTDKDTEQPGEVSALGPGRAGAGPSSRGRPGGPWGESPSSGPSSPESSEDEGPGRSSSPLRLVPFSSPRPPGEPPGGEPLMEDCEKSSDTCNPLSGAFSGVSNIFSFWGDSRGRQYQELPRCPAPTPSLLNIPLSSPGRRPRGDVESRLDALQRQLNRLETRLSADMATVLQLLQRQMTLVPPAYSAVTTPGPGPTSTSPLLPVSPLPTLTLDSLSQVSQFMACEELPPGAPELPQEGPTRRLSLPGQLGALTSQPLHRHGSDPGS
Chain of Cytochrome P450 2C19 (P33261 whole entry): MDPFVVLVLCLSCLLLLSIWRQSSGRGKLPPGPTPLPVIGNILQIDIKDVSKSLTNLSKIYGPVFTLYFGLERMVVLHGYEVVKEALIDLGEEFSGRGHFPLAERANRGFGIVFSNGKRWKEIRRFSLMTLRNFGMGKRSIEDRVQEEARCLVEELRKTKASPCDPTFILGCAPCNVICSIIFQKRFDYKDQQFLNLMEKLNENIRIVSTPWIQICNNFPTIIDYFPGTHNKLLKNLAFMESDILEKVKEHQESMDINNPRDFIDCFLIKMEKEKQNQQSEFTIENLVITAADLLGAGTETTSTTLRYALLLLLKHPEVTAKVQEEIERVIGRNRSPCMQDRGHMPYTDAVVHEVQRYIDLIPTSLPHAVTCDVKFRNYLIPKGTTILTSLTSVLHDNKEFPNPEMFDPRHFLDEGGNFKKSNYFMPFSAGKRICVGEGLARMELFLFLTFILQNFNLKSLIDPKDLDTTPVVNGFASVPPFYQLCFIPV
Chain of Cytochrome P450 2D6 (P10635 whole entry): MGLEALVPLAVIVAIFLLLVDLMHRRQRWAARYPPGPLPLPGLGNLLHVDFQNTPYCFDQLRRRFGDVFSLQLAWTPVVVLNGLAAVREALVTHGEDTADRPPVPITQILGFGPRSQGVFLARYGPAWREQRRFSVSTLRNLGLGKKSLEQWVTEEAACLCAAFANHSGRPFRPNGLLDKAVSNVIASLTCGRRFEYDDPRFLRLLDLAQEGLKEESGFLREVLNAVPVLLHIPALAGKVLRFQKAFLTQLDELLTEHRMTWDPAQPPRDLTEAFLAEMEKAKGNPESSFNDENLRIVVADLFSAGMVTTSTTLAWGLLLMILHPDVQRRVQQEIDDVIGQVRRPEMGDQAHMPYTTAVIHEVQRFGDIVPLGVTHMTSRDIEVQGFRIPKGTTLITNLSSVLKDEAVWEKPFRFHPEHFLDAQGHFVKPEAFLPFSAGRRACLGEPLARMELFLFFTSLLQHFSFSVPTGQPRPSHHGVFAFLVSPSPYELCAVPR
Chain of Cytochrome P450 3A4 (P08684 whole entry): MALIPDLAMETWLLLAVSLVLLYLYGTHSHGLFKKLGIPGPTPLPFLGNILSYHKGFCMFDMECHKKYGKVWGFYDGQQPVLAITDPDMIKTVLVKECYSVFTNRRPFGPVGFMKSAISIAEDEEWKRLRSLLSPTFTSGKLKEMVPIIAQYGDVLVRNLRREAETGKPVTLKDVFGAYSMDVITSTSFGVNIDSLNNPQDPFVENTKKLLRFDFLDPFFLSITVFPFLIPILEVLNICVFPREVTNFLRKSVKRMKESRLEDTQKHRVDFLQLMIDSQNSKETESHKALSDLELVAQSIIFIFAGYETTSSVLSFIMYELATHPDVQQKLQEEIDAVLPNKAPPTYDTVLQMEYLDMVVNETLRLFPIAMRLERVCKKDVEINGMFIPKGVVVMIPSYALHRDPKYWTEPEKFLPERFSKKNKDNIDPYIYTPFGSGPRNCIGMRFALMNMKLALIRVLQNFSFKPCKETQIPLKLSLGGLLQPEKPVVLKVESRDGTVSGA
Chain of Cytochrome P450 2C9 (P11712 whole entry): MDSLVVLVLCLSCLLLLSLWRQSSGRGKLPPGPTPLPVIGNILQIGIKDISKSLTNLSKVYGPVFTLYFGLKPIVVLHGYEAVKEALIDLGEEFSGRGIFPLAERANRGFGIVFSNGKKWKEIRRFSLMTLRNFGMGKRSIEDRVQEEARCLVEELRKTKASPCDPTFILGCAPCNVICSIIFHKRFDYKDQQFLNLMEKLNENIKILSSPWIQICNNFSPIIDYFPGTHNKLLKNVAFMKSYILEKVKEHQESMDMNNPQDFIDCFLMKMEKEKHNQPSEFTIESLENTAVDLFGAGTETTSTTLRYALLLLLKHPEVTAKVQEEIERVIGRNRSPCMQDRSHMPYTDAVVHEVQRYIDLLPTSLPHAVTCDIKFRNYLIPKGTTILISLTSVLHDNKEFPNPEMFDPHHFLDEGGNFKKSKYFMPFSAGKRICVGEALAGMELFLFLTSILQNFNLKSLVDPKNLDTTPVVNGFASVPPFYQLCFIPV

SMILES | logD [1] | IC50 [2] | microsomal CLint [3] | also measured
FC(F)(F)c1cc(N[C@H]2CC[C@@H](Nc3ccc4nnc(Cl)n4n3)CC2)ccn1 | 2.9 | 1.5 µM | 11 µL/min/mg | 
FC(F)(F)c1cccc(N[C@H]2CC[C@@H](Nc3ccc4nnc(Cl)n4n3)CC2)c1 | 5.2 | 1.4 µM | 9.2 µL/min/mg | 
FC(F)(F)c1nccc(N[C@H]2CC[C@@H](Nc3ccnc(C(F)(F)F)n3)CC2)n1 | 4.3 | 2.2 µM | < 3 µL/min/mg | CLH [4]: < 1 10^-6uL/min; solubility [5]: 37 µM (≈ 15 µg/mL)
FC(F)(F)c1nccc(NC2CCN(c3ccc4nnc(Cl)n4n3)CC2)n1 | 2.6 | 6.1 µM | 50 µL/min/mg | 
FC(F)(F)c1nccc(N[C@@H]2CC[C@H](Nc3ccc4nnc(Cl)n4n3)C2)n1 (racemic) | 3.4 | 1.1 µM | 17 µL/min/mg | 
FC(F)(F)c1nccc(N[C@H]2CC[C@@H](Oc3ccc4nnc(Cl)n4n3)CC2)n1 | 3.5 | 7.2 µM | < 3 µL/min/mg | 
FC(F)(F)c1nccc(N[C@H]2CC[C@@H](Nc3ccc4nncn4n3)CC2)n1 | 1.7 | 35 µM | < 3 µL/min/mg | 
FC(F)(F)c1nccc(O[C@H]2CC[C@@H](Nc3ccc4nnc(Cl)n4n3)CC2)n1 | 3.7 | 1.2 µM | < 3 µL/min/mg | 
FC(F)(F)c1nccc(N[C@H]2CC[C@@H](Nc3ccc4nnc(C(F)(F)F)n4n3)CC2)n1 | 3.8 | 1.8 µM | < 3 µL/min/mg | 
FC(F)(F)c1nccc(N[C@H]2CC[C@@H](Nc3ncnc4sccc34)CC2)n1 | 2.9 | 5 µM | 22 µL/min/mg | 
FC(F)(F)c1nccc(NC[C@H]2C[C@@H](Nc3ccc4nnc(Cl)n4n3)C2)n1 | 2.5 | 18 µM | 23 µL/min/mg | 
CSc1nnc2ccc(N[C@H]3CC[C@@H](Nc4ccnc(C(F)(F)F)n4)CC3)nn12 | 2.8 | 0.8 µM | 29 µL/min/mg | IC50 [6]: 5.9 µM
FC(F)(F)c1nccc(N[C@H]2CC[C@@H](Nc3ccc4nnc(C5CC5)n4n3)CC2)n1 | 4.5 | 4.5 µM | < 3 µL/min/mg | 
FC(F)(F)c1nccc(N[C@H]2CC[C@@H](Nc3cnc4ccccc4c3)CC2)n1 | 4.6 | 7.2 µM | 5.2 µL/min/mg | 
COc1ncc(N[C@H]2CC[C@@H](Nc3ccc4nnc(Cl)n4n3)CC2)cc1Cl | 3.8 | 0.6 µM | < 3 µL/min/mg | 

Second part, led by results:

logD [1] | IC50 [2] | microsomal CLint [3] | SMILES | also measured
1.4 | 26 µM | < 3 µL/min/mg | Nc1nnc2ccc(N[C@H]3CC[C@@H](Nc4ccnc(C(F)(F)F)n4)CC3)nn12 | 
> 5.3 | 1.8 µM | 7.5 µL/min/mg | FC(F)(F)c1cccc(N[C@H]2CC[C@@H](Nc3ccnc(C(F)(F)F)n3)CC2)c1 | 
3.6 | 1.1 µM | 18 µL/min/mg | CN(c1ccnc(C(F)(F)F)n1)[C@H]1CC[C@@H](Nc2ccc3nnc(Cl)n3n2)CC1 | 
2.8 | 7.5 µM | 26 µL/min/mg | FC(F)(F)c1nccc(N[C@H]2CC[C@@H](Nc3ccc4cnccc4n3)CC2)n1 | 
3.1 | 0.3 µM | < 3 µL/min/mg | FC(F)(F)c1nccc(N[C@H]2CC[C@@H](Nc3ccc4nnc(Cl)n4n3)CC2)n1 | IC50 (Cytochrome P450 2C19): 14 µM; solubility [5]: 19 µM (≈ 7.84 µg/mL); IC50 [6]: 3.2 µM; IC50 [7]: 24 µM; IC50 (Cytochrome P450 1A2): > 30 µM; IC50 (Cytochrome P450 2C9): 10 µM; IC50 (Cytochrome P450 2D6): > 30 µM; IC50 (Cytochrome P450 3A4): 18 µM; Papp A→B at 2 h, 10 µM [8]: 44 ×10⁻⁶ cm/s; Vdss [9]: 2.2 L/kg; bioavailability [10]: 72%; half-life [11]: 4 h; AUC [12]: 3.21 µM·h
2.7 | 23 µM | 31 µL/min/mg | FC(F)(F)c1nccc(NCC2CCN(c3ccc4nnc(Cl)n4n3)CC2)n1 | 
3 | 4.2 µM | 11 µL/min/mg | FC(F)(F)c1nccc(N[C@]23CC[C@](Nc4ccc5nnc(Cl)n5n4)(CC2)CC3)n1 | 
2.8 | 6.1 µM | 37 µL/min/mg | FC(F)(F)c1nccc(N2CCC(CNc3ccc4nnc(Cl)n4n3)CC2)n1 | 
1.9 | > 50 µM | 18 µL/min/mg | FC(F)(F)c1nccc(N[C@H]2CC[C@@H](Nc3ccncn3)CC2)n1 | 
2.9 | > 50 µM | 50 µL/min/mg | FC(F)(F)c1nccc(N2CCC(Nc3ccc4nnc(Cl)n4n3)CC2)n1 | 
2.5 | 17 µM | 36 µL/min/mg | FC(F)(F)c1nccc(N[C@H]2C[C@@H](CNc3ccc4nnc(Cl)n4n3)C2)n1 | 
4.3 | 0.4 µM | 9.9 µL/min/mg | FC(F)(F)c1nccc(N[C@H]2CC[C@@H](Nc3ccc4ncc(Cl)n4n3)CC2)n1 | 
2.2 | > 50 µM | 6.9 µL/min/mg | FC(F)(F)c1nccc(N[C@H]2C[C@@H](Nc3ccc4nnc(Cl)n4n3)C2)n1 | 
2.3 | 4.7 µM | < 3 µL/min/mg | Cc1nnc2ccc(N[C@H]3CC[C@@H](Nc4ccnc(C(F)(F)F)n4)CC3)nn12 | 
3.5 | 0.5 µM | 12 µL/min/mg | CN(c1ccc2nnc(Cl)n2n1)[C@H]1CC[C@@H](Nc2ccnc(C(F)(F)F)n2)CC1 | 
2.9 | 1.1 µM | < 3 µL/min/mg | FC(F)(F)c1nccc(N[C@H]2CC[C@@H](Nc3ccc4nnc(Br)n4n3)CC2)n1 | IC50 [6]: 6.1 µM
0.7 | 31 µM | 25 µL/min/mg | Clc1nnc2ccc(N[C@H]3CC[C@@H](Nc4ccncn4)CC3)nn12 | 
2.4 | > 50 µM | < 3 µL/min/mg | FC(F)(F)c1nccc(N2CCN(c3ccc4nnc(Cl)n4n3)CC2)n1 | 

Source: ChEMBL document CHEMBL5143527, “Discovery and optimization of cyclohexane-1,4-diamines as allosteric MALT1 inhibitors” (Eur J Med Chem, 2022)
